PubChem BioAssay AID504907 (The Scripps Research Institute Molecular Screening Center, 2011)

Target: Glucose-6-phosphatase catalytic subunit 1 (Homo sapiens) (UniProt P35575)
Test: endogenous G6PC mRNA suppression, late-stage follow-up, mechanism study for RORA inverse agonist project, cell-based, real-time PCR, fluorescence, assay provider (AID 504907)
Conditions: HepG2 G6PC mRNA RT-qPCR, 20 h, at 10 µM, stronger effect = lower value
Method in brief: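 System: HepG2 human hepatoma cells, endogenous G6Pase (G6PC) transcript | Compound dosing: One nominal dose of 10 µM | Timing: 20 h compound exposure of HepG2 cells | Technique: SYBR Green real-time RT-PCR of G6Pase mRNA | Evaluation: Mean fold change in G6Pase mRNA relative to vehicle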

Chain of Glucose-6-phosphatase catalytic subunit 1 (Homo sapiens) (P35575 whole entry, looked up): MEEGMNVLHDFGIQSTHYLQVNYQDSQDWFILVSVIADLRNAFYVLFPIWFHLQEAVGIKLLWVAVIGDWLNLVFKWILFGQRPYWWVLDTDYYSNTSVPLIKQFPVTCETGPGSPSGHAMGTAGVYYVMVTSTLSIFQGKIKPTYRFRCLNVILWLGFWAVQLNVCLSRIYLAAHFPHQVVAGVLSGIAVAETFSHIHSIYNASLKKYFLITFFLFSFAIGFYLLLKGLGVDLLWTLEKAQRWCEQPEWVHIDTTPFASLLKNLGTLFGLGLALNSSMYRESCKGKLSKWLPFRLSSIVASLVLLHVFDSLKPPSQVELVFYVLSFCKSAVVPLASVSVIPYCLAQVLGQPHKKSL

`O=S(=O)(Nc1ccc(C(O)(C(F)(F)F)C(F)(F)F)cc1)c1cccs1` was tested, and the relative mRNA level (with RORA + RORG siRNA) was 0.279 and the relative mRNA level (with control siRNA) was 0.676.
